Results taken from publication PMC7161550 (British Journal of Pharmacology, 2020).
Values joined by “and” are separate entries in the source; they are usually repeats but may differ in a detail not shown here. Equal values may be shown once.

How the values were obtained:
MATE1 = MATE1 (Homo sapiens, UniProt Q96FL8); experiment: Transporter inhibition, probe substrate accumulation; type: in vitro ADME; settings: MDCKII cells stably transfected with MATE1
Outline: (§1)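 Inhibition of probe substrate accumulation in transfected cells: CHO‑K1 for OAT1 and OCT1; HEK293 for OAT3, OATP1B1 and OATP1B3; MDCKII for OCT2, MATE1 and MATE2‑K. Each transporter's activity was confirmed with a positive control substrate or inhibitor.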

human MATE2-K = human MATE2-K (Homo sapiens, UniProt Q86VL8); experiment: as above; type: in vitro ADME
Outline: as §1

CYP2C19 = CYP2C19 (Homo sapiens, UniProt P33261); experiment: CYP inhibition, pooled human liver microsomes; type: in vitro ADME; settings: 0.33–99.2 μM, co‐ and pre‐incubation
Outline: (§2)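 The rate of metabolite formation was measured; testosterone was one CYP3A4 substrate. Controls: solvent vehicle, enzyme-selective inhibitors, mechanism-based inhibitors. Analysis by HPLC with online radio-detection or LC/MS/MS.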

MDR1 = MDR1 (Homo sapiens, UniProt P08183); experiment: Bidirectional permeability in MDCKII‐MDR1 monolayers; type: in vitro ADME
Outline: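 Bidirectional (A–B, B–A) permeability of test compound at 10 μM across MDCKII‑MDR1 and parental monolayers. A positive control substrate (5 μM) was included; PSC833 (10 μM) and a second inhibitor (100 μM) served as MDR1 inhibitors. Net efflux ratio = ER(MDR1) − ER(MDCKII).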

CaI‐PLA2 (PLA2G6) = CaI‐PLA2 (PLA2G6) (Rattus norvegicus, UniProt P97570); experiment: ABPP ex vivo, rat brain after oral BIA 10‐2474; type: in vivo
human OATP1B1 = human OATP1B1 (Homo sapiens, UniProt Q9Y6L6); experiment: Transporter inhibition, probe substrate accumulation; type: in vitro ADME; settings: 0.033–33.3 μM
Outline: as §1

[1] = type: in vivo; settings: rat, 10 mg·kg^−1 p.o.
CYP2A6 = CYP2A6 (Homo sapiens, UniProt P11509); experiment: CYP inhibition, pooled human liver microsomes; type: in vitro ADME; settings: 0.33–99.2 μM, co‐ and pre‐incubation
Outline: as §2

OAT3 = OAT3 (Homo sapiens, UniProt Q8TCC7); experiment: Transporter inhibition, probe substrate accumulation; type: in vitro ADME; settings: HEK293 cells stably transfected with OAT3
Outline: as §1

CYP2D6 = CYP2D6 (Homo sapiens, UniProt P10635); experiment: CYP inhibition, pooled human liver microsomes; type: in vitro ADME
Outline: as §2

[2] = test system: human solute carrier (SLC) transporters; experiment: Accumulation of BIA 10‐2474 in transporter‐expressing and control cells; type: in vitro ADME; settings: transporter‐expressing vs control cell, all conditions tested
Outline: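 Test compound accumulation was compared between transporter-expressing and control cells, expressed as transporter-specific fold accumulation. Transfected lines: CHO‑K1 (OAT1, OCT1), HEK293 (OAT3, OATP1B1, OATP1B3), MDCKII (OCT2, MATE1, MATE2‑K). Transporter activity was confirmed with positive control substrate or inhibitor.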

CYP3A4 = CYP3A4 (Homo sapiens, UniProt P08684); experiment: CYP inhibition, pooled human liver microsomes; type: in vitro ADME
Outline: as §2

human OAT1 = human OAT1 (Homo sapiens, UniProt Q4U2R8); experiment: Transporter inhibition, probe substrate accumulation; type: in vitro ADME; settings: 0.033–33.3 μM
Outline: as §1

BCRP = biological target: T1, BCRP (Homo sapiens, UniProt Q9UNQ0); experiment: Bidirectional permeability in MDCKII‐BCRP monolayers; type: in vitro ADME
T1 sequence (Q9UNQ0 1-655): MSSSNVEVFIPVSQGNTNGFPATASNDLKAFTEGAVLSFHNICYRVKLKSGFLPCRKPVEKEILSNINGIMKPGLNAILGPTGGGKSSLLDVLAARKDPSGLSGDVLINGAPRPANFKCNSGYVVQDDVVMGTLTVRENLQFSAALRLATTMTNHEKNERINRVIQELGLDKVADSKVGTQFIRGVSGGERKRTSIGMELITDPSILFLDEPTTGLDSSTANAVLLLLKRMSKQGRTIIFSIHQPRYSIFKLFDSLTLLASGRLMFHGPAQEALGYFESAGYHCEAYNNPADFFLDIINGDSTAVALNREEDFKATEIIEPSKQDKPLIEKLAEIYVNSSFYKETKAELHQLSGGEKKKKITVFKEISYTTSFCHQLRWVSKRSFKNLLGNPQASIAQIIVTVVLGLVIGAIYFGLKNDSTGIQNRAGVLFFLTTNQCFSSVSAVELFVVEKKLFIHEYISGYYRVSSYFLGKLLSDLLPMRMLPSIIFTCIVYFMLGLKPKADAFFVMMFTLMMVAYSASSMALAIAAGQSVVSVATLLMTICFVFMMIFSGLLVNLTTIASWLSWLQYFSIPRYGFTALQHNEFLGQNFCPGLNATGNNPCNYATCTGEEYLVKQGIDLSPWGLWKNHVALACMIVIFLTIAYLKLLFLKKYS
Outline: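 Test compound (10 μM) permeability was measured in A–B and B–A directions across MDCKII‑BCRP and parental MDCKII monolayers. 3H‑prazosin (1 μM) served as positive control, with a BCRP inhibitor at 1 μM. Net efflux ratio = ER(BCRP) − ER(MDCKII).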

[3] = Protein binding to cell homogenates; type: in vitro ADME; settings: 500 μg·ml^−1 of protein
[4] = pre‐incubation with BIA 10‐2474

Chain of human MATE2-K (Q86VL8 1-566 isoform Q86VL8-3): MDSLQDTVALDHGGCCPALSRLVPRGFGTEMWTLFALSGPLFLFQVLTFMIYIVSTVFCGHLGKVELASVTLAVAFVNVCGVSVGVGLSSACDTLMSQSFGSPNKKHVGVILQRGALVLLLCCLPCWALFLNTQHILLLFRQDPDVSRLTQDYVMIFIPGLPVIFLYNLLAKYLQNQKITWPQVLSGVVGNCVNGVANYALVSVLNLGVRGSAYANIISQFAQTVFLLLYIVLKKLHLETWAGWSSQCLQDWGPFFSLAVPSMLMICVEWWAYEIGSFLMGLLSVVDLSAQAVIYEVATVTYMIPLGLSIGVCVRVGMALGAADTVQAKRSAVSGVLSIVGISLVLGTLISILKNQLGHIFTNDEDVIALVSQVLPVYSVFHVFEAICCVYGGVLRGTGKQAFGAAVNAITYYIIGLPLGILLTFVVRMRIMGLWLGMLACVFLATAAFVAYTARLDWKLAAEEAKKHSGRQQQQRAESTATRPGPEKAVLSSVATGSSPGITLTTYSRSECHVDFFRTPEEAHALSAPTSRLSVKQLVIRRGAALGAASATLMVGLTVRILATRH
Chain of CYP3A4 (P08684 whole entry): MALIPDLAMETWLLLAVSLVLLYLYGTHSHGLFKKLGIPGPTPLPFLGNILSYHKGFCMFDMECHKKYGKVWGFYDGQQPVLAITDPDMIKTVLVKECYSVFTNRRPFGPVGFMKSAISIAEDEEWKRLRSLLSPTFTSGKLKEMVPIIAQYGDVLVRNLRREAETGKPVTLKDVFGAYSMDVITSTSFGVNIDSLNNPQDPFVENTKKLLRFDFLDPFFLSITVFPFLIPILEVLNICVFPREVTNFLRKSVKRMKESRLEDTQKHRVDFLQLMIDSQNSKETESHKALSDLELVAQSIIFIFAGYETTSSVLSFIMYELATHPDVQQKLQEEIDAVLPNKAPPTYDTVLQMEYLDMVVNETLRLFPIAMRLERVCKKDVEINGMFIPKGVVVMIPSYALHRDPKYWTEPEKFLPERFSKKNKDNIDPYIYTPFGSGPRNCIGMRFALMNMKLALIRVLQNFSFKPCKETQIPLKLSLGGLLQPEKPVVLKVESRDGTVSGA
Chain of CYP2D6 (P10635 whole entry): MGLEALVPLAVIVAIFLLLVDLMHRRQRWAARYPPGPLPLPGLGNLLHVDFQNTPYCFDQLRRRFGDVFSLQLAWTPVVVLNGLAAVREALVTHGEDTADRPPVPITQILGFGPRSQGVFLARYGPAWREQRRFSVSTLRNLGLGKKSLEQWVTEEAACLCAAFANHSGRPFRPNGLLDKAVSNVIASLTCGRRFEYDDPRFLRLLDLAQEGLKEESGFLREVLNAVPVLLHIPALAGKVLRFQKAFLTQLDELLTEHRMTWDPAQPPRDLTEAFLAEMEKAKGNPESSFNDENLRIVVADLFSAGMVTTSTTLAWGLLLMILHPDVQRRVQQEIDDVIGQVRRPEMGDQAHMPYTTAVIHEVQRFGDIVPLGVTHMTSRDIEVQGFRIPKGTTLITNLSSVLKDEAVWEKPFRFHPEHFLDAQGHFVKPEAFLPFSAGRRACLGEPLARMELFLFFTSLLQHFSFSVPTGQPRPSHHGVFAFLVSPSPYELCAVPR
Chain of MDR1 (P08183 whole entry): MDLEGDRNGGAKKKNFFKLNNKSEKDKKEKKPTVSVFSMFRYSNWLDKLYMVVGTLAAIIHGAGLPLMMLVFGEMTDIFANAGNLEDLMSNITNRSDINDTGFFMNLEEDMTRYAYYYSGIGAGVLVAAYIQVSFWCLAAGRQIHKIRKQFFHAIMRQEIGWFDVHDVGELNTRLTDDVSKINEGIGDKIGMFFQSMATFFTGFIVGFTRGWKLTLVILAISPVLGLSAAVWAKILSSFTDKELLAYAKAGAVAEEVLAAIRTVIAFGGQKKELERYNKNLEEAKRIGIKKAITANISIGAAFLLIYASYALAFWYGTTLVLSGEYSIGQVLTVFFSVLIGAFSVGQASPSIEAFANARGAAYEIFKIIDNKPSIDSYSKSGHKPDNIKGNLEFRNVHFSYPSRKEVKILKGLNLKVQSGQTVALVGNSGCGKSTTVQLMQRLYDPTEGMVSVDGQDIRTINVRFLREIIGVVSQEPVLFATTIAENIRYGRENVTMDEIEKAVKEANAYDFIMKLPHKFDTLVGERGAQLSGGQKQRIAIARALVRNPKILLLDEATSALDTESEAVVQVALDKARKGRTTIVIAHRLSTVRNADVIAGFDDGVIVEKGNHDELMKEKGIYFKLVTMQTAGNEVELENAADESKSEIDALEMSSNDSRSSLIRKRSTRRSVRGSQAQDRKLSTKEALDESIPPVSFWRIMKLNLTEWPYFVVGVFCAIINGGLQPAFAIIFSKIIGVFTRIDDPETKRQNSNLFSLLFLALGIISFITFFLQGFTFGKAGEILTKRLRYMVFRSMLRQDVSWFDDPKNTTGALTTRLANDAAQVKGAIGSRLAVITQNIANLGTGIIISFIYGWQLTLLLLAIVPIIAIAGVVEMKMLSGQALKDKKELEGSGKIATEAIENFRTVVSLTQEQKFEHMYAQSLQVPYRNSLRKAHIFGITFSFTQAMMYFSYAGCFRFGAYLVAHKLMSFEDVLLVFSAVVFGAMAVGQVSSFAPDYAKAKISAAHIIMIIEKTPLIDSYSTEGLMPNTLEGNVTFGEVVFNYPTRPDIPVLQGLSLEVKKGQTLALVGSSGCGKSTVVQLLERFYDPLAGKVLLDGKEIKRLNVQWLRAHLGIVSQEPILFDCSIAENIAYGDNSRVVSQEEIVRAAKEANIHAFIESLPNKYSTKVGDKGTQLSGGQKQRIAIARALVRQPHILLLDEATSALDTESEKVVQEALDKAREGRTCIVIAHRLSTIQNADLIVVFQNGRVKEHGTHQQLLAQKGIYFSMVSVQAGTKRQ
Chain of CaI‐PLA2 (PLA2G6) (P97570 whole entry): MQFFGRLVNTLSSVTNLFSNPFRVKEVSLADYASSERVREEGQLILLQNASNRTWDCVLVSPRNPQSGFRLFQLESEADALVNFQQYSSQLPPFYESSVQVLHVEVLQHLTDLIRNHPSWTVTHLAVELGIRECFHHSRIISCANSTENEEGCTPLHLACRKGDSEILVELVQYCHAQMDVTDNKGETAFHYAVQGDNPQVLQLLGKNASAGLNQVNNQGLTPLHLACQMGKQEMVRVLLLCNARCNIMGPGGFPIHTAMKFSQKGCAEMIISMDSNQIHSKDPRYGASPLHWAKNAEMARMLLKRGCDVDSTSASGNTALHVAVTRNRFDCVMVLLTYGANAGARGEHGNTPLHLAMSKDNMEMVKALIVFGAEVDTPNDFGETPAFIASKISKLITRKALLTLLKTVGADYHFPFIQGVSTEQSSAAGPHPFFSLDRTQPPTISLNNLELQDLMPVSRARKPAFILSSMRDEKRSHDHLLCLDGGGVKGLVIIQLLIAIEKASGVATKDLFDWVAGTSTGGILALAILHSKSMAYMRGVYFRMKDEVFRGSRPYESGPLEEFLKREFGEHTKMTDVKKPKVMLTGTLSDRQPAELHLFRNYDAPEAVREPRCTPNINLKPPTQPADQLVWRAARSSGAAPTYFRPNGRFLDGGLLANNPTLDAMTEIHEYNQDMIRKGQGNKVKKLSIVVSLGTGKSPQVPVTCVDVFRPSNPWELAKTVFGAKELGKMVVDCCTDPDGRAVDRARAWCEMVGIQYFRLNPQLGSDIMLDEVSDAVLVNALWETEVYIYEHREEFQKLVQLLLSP
Chain of human OAT1 (Q4U2R8 whole entry): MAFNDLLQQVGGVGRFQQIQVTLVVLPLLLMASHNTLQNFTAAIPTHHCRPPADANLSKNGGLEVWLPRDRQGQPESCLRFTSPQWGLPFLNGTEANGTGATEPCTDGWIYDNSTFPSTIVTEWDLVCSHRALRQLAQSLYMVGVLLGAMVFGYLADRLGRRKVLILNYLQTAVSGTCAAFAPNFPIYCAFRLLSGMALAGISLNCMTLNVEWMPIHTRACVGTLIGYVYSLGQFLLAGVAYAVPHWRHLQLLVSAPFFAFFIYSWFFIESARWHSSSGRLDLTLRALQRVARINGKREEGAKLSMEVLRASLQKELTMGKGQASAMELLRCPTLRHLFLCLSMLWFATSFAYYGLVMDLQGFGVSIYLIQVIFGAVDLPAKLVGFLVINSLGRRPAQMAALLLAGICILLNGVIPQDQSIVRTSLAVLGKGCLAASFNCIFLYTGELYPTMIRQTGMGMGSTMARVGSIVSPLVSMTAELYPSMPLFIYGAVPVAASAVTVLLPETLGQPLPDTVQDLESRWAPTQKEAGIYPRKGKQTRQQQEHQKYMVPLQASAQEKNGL
Chain of CYP2A6 (P11509 whole entry): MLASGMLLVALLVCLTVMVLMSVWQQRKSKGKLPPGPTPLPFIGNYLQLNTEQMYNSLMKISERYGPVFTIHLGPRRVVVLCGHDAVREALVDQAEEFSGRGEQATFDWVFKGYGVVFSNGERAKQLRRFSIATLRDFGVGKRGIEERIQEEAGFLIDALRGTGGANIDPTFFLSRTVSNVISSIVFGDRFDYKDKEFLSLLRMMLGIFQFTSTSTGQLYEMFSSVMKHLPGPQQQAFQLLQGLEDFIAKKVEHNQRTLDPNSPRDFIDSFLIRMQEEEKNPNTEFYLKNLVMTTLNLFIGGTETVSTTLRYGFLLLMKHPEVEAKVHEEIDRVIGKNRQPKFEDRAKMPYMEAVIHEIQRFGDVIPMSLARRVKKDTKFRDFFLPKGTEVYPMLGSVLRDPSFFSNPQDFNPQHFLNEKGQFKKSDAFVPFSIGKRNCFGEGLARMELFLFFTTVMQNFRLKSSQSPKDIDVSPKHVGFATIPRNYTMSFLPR

SMILES: CN(C(=O)n1cnc(-c2ccc[n+]([O-])c2)c1)C1CCCCC1 [BIA 10‐2474, 3‐(1‐(cyclohexyl (methyl)carbamoyl)‐1H‐imidazol‐4‐yl)pyridine 1‐oxide]
- inhibition at 10 μg·ml^−1 (MATE1): 24%
- maximum inhibition, MATE2‐K (human MATE2-K): 59%
- IC50 (human MATE2-K; IC50, MATE2‐K‐mediated probe substrate accumulation): 3.43 µM and 3.4 µM
- inhibitory effect on CYP2C19 (CYP2C19): did not exhibit any inhibitory effects
- efflux ratio (MDR1; MDCK-MDR1, highest observed net efflux ratio (ERMDR1‐ERMDCKII)): 2.24
- efflux ratio at 10 μM (MDR1; MDCK-MDR1, net ER, MDCKII‐MDR1, without inhibitor): 1.45
- rats in which PLA2g6 was completely inhibited (CaI‐PLA2 (PLA2G6); 30 mg·kg^−1): four out of six rats
- rats in which PLA2g6 was completely inhibited (CaI‐PLA2 (PLA2G6); 100 mg·kg^−1): three out of six rats
- effect on OATP1B1‐mediated probe substrate accumulation (human OATP1B1): did not influence
- level in all brain sections ([1]; 24 hr after acute and 24, 48 and 72 hr after chronic administration): < 50 ng·g^−1 of tissue
- brain levels, acute versus repeated oral administration ([1]; any brain region and time point): no significant differences
- inhibitory effect on CYP2A6 (CYP2A6): did not exhibit any inhibitory effects
- inhibition (OAT3): 34%
- inhibition of CYP2D6 (CYP2D6; co‐incubation): minor inhibition
- inhibition of CYP2D6 (CYP2D6; [4]): no effect
- transporter specific fold accumulations [2]: < 2
- inhibitory effect on CYP3A4 [midazolam] (CYP3A4; 0.33–99.2 μM, co‐ and pre‐incubation): did not exhibit any inhibitory effects
- inhibition of CYP3A4 (testosterone as substrate) (CYP3A4; co‐incubation): minor inhibition
- inhibition of CYP3A4 (testosterone as substrate) (CYP3A4; [4]): no effect
- effect on OAT1‐mediated probe substrate accumulation (human OAT1): did not influence
- efflux ratio (BCRP; highest observed net efflux ratio (ERBCRP‐ERMDCKII), 10 and 1 μM): 5.7
- efflux ratio (BCRP; net ER, MDCKII‐BCRP, without inhibitor): 4.95
- efflux ratio (BCRP; with Ko143 1 μM, net ER, MDCKII‐BCRP, with 1 μM of Ko143): 0.03

SMILES: O=C(Nc1cccnn1)N1CCC(=Cc2cccc(Oc3ccc(C(F)(F)F)cn3)c2)CC1 [PF‐04457845]
- mean % free fraction ± SD [3]: 28.0 ± 3.9%
